The values below come from ChEMBL document CHEMBL4699644, “Discovery of a potent dual inhibitor of wild-type and mutant respiratory syncytial virus fusion proteins through the modulation of atropisomer interconversion properties” (Bioorg Med Chem, 2020).

The subject of data set [1] is CYP3A. The data set can be described thus: Inhibition of human liver microsomes CYP3A at 10 uM using testosterone as substrate in presence of NADPH preincubated for 30 mins followed by substrate addition and measured after 10 mins by LC/MS analysis. The settings on record: probe testosterone, time 40 min. The data set is classed as ADME, Microsome. The method, boiled down: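 Compound preincubated 0 or 30 min at 37 °C with human liver microsomes (0.5 mg protein/mL) in sodium–potassium phosphate buffer pH 7.4 with NADPH-regenerating system. Then diluted 10-fold into secondary buffer with testosterone 250 μM plus NADPH-regenerating system and incubated 10 min. Stopped with acetonitrile containing internal standard, centrifuged, LC-MS/MS. Value is the difference in % inhibition between 0- and 30-min preincubation.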
(In general: Liver microsomes are vesicles of endoplasmic reticulum, rich in cytochrome P450 enzymes.)

The nature of data set [2]: Protein binding in human plasma at 1 ug/ml incubated for 4 hrs by LC-MS analysis. Particulars: at 1 µg/mL, read-out: PPB (converted). The class given is ADME, cell-free. The method, boiled down:
(§1)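 Equilibrium dialysis with 12–14 kDa cutoff membrane. Compound dissolved in DMSO and spiked into blank plasma at 1 μg/mL final. Plasma dialysed against phosphate buffer pH 7.4 at 37 °C, 5% CO2, 4 h. Compound in plasma and buffer measured by LC-MS/MS and % bound calculated.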

Data set [3] is described as follows: Protein binding in mouse plasma at 1 ug/ml incubated for 4 hrs by LC-MS analysis. The data set is classed as ADME, cell-free. Particulars: at 1 µg/mL, read-out: PPB (converted). Summed up:
as §1

Data set [4] is described as follows: Permeability of compound incubated for 4 hrs by PAMPA assay. The class given is ADME. The settings on record: read-out: permeability. The method, boiled down: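 Artificial membrane permeation run 4 h at room temperature and quantified by UV plate reader. Apparent permeability calculated at pH 6.2.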
(In general: PAMPA measures passive passage across an artificial lipid membrane.)

What is called inhibition is the change of the read-out against control, counted positive when it falls.

For `CN1CCNC(=O)COc2ccc(Cl)cc2C(=O)N2CCCC[C@H]2c2cc3nc([C@H]4C[C@H](O)C4)cc1n3n2`, in data set [1], the inhibition at 10 min, 10 µM is -1.4%. Also, the fraction unbound at 4 h, 1 ug/ml in data set [2] was 0.093; in data set [3], 0.145. In the case of `CN1CCNC(=O)COc2ccc(F)cc2C(=O)N2CCCC[C@H]2c2cc3nc(N4CC(N)C4)cc1n3n2`, the Papp at 4 h in data set [4] turned out to be 3.3 ×10⁻⁶ cm/s.

Turning to `CN1CCNC(=O)COc2ccc(F)cc2C(=O)N2CCCC[C@H]2c2cc3nc([C@H]4C[C@H](O)C4)cc1n3n2`, in data set [1], the inhibition at 10 min, 10 µM is 0.4%. Besides, in data set [4], the Papp at 4 h was 27 ×10⁻⁶ cm/s.

In the case of `CN1CCNC(=O)COc2ccc(F)cc2C(=O)N2CCCC[C@H]2c2cc3nc(N4CC(O)C4)cc1n3n2`, the Papp at 4 h in data set [4] turned out to be 8 ×10⁻⁶ cm/s. With `CN1CCNC(=O)COc2ccc(Cl)cc2C(=O)N2CCCCC2c2cc3nc(N4CCC4)cc1n3n2` (stereo unspecified), the inhibition at 10 min, 10 µM in data set [1] was -2.9%. Consider `CN1CCNC(=O)COc2ccc(F)cc2C(=O)N2CCCC[C@H]2c2cc3nc(N4CCC4)cc1n3n2`, for which the inhibition at 10 min, 10 µM in data set [1] was -4.7%. Also, the fraction unbound at 4 h, 1 ug/ml was 0.13 in data set [2] and 0.02 in data set [3]. Moreover, the Papp at 4 h in data set [4] is 80 ×10⁻⁶ cm/s. Take `CN1CCNC(=O)COc2ccc(F)cc2C(=O)N2CCCC[C@H]2c2cc3nc([C@H]4C[C@@H](O)C4)cc1n3n2`: the Papp at 4 h in data set [4] turned out to be 28 ×10⁻⁶ cm/s. With `Cc1ccc2c(c1)C(=O)N1CCCCC1c1cc3nc(N4CCC4)cc(n3n1)N(C)CCNC(=O)CO2` (stereo unspecified), the inhibition at 10 min, 10 µM in data set [1] stood at 60.1%. In addition, the fraction unbound at 4 h, 1 ug/ml in data set [2] was 0.064; in data set [3], 0.031. In the case of `CNC1CN(c2cc3n4nc(cc4n2)[C@@H]2CCCCN2C(=O)c2cc(F)ccc2OCC(=O)NCCN3C)C1`, the Papp at 4 h in data set [4] is 5.9 ×10⁻⁶ cm/s. For the molecule `Cc1ccc2c(c1)C(=O)N1CCCC[C@H]1c1cc3nc([C@H]4C[C@H](O)C4)cc(n3n1)N(C)CCNC(=O)CO2`, the inhibition at 10 min, 10 µM in data set [1] came to 57%. In addition, the fraction unbound at 4 h, 1 ug/ml in data set [2] was 0.112; in data set [3], 0.222. In the case of `CN1CCNC(=O)COc2ccc(F)cc2C(=O)N2CCCC[C@H]2c2cc3nc(N4CC[C@H](N)C4)cc1n3n2`, in data set [4], the Papp at 4 h came to 0.3 ×10⁻⁶ cm/s.
